Assay type in all cases: functional
In assay [1] the test system is Candida albicans. Kind of assay: Antimicrobial activity against azole-resistant Candida albicans isolate CA16 after 48 hrs by broth microdilution method. Particulars: isolate CA16, 48 h. In short, it runs like this:
(§1)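 CLSI M27-A2 broth microdilution was run in RPMI 1640 (pH 7.0, 2% dextrose, 0.165 M MOPS). Inoculum was 2.5 × 10^3 CFU/ml, incubated 35°C for 48 h without shaking. Plates were read visually (0–5 scale) and at OD 492 nm. MIC80 = lowest concentration giving an 80% absorbance decrease vs drug-free control. Triplicate.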
On the technique in general: Dilution methods test growth across graded concentrations, often in twofold steps.

Assay [2] relates to Candida albicans. Kind of assay: Antimicrobial activity against azole-susceptible Candida albicans isolate CA5 co-treated with calcineurin signaling inhibitor tacrolimus after 48 hrs by microdilution checkerboard technique. Particulars: isolate CA5, 48 h. In outline:
(§2)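 Checkerboard microdilution in MOPS-buffered RPMI 1640 (pH 7.0, 2% dextrose) with 2.5 × 10^3 CFU/ml for 48 h at 35°C. Final FK506 was 0.002–0.125 μg/ml. Azole finals were FLC 0.125–128 μg/ml, and ITR and VRC 0.008–8 μg/ml. MIC80 is an 80% OD492 decrease vs drug-free control. Interaction was scored by FICI (synergy ≤0.5, antagonism >4) and by ΔE from triplicates.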

Assay [3] concerns Candida albicans. Kind of assay: Antimicrobial activity against azole-resistant Candida albicans isolate CA135 after 48 hrs by broth microdilution method. As to conditions: isolate CA135, 48 h. In short, it runs like this:
as §1

For assay [4], the system named is Candida albicans. The assay is described as follows: Antimicrobial activity against azole-resistant Candida albicans isolate CA15 after 48 hrs by broth microdilution method. As to conditions: isolate CA15, 48 h. In outline:
as §1

The subject of assay [5] is Candida albicans. Kind of assay: Antimicrobial activity against azole-susceptible Candida albicans isolate CA129 after 48 hrs by broth microdilution method. As to conditions: isolate CA129, 48 h. In outline: as §1
The test system of assay [6] is Candida albicans. Kind of assay: Antimicrobial activity against azole-susceptible Candida albicans isolate CA8 co-treated with calcineurin signaling inhibitor tacrolimus after 48 hrs by microdilution checkerboard technique. Particulars: isolate CA8, 48 h. In outline:
as §2

Assay [7] deals with Candida albicans. Kind of assay: Antimicrobial activity against azole-susceptible Candida albicans isolate CA12 after 48 hrs by broth microdilution method. As to conditions: isolate CA12, 48 h. In outline:
as §1

The test system of assay [8] is Candida albicans. Kind of assay: Antimicrobial activity against azole-resistant Candida albicans isolate CA15 cotreated with calcineurin signaling inhibitor Tacrolimus after 48 hrs by microdilution checkerboard technique. As to conditions: isolate CA15, 48 h. In short, it runs like this: as §2
The subject of assay [9] is Candida albicans. The assay is described as follows: Antimicrobial activity against azole-susceptible Candida albicans isolate CA12 co-treated with calcineurin signaling inhibitor tacrolimus after 48 hrs by microdilution checkerboard technique. Particulars: isolate CA12, 48 h. In outline:
as §2

For assay [10], the system named is Candida albicans. Kind of assay: Antimicrobial activity against azole-resistant Candida albicans isolate CA16 cotreated with calcineurin signaling inhibitor Tacrolimus after 48 hrs by microdilution checkerboard technique. Particulars: isolate CA16, 48 h. In outline: as §2
Assay [11] deals with Candida albicans. Kind of assay: Antimicrobial activity against azole-susceptible Candida albicans isolate CA129 co-treated with calcineurin signaling inhibitor tacrolimus after 48 hrs by microdilution checkerboard technique. Particulars: isolate CA129, 48 h. In short, it runs like this:
as §2

For assay [12], the system named is Candida albicans. Kind of assay: Antimicrobial activity against azole-resistant Candida albicans isolate CA10 assessed as log reduction in colony count at 1 ug/ml co-treated with calcineurin signaling inhibitor tacrolimus after 48 hrs by XTT assay. In short, it runs like this:
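Same time-kill setup (10^5 CFU/ml start, azole ± 0.016 μg/ml FK506, 35°C). At each time point, aliquots were mixed 1:1 with XTT (0.5 g/liter in Ringer's lactate) plus 10 μM menadione final. Incubation was in the dark for up to 2 h at 35°C, then formazan was read at 492 nm. OD was converted to CFU via a standard curve (Y = 4.2610x + 4.2087). Triplicate.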
(Tetrazolium assays rely on reduction of a dye to a coloured formazan, in cell work by metabolically active cells.)

Assay [13] deals with Candida albicans. The assay is described as follows: Antimicrobial activity against azole-resistant Candida albicans isolate CA10 assessed as log reduction in colony count at 1 ug/ml co-treated with calcineurin signaling inhibitor tacrolimus after 48 hrs by time killing test. In short, it runs like this:
(§3)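 Time-kill was started at 10^5 CFU/ml, with 10 μg/ml FLC or 1 μg/ml ITR or VRC, alone or with 0.016 μg/ml FK506, and DMSO <1%, at 35°C. At 0, 6, 12, 24 and 48 h, aliquots were serially diluted and plated on Sabouraud agar, then counted after 48 h at 35°C. Triplicate means.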

The test system of assay [14] is Candida albicans. Kind of assay: Antimicrobial activity against azole-resistant Candida albicans isolate CA10 co-treated with calcineurin signaling inhibitor tacrolimus after 48 hrs by microdilution checkerboard technique. Particulars: isolate CA10, 48 h. In outline: as §2
The subject of assay [15] is Candida albicans. The assay is described as follows: Antimicrobial activity against azole-resistant Candida albicans isolate CA137 after 48 hrs by broth microdilution method. Particulars: isolate CA137, 48 h. In short, it runs like this: as §1
Assay [16] has as its system Candida albicans. Kind of assay: Antimicrobial activity against azole-susceptible Candida albicans isolate CA8 after 48 hrs by broth microdilution method. Particulars: isolate CA8, 48 h. In short, it runs like this: as §1
In assay [17] the test system is Candida albicans. The assay is described as follows: Antimicrobial activity against azole-susceptible Candida albicans isolate CA5 after 48 hrs by broth microdilution method. As to conditions: isolate CA5, 48 h. In outline:
as §1

Assay [18] relates to Candida albicans. Kind of assay: Antimicrobial activity against azole-susceptible Candida albicans isolate CA14 assessed as log reduction in colony count at 1 ug/ml co-treated with calcineurin signaling inhibitor tacrolimus after 48 hrs by time killing test. In outline:
as §3

The test system of assay [19] is Candida albicans. The assay is described as follows: Antimicrobial activity against azole-susceptible Candida albicans isolate CA14 after 48 hrs by broth microdilution method. Particulars: isolate CA14, 48 h. In outline: as §1
The subject of assay [20] is Candida albicans. The assay is described as follows: Antimicrobial activity against azole-susceptible Candida albicans isolate CA14 co-treated with calcineurin signaling inhibitor tacrolimus after 48 hrs by microdilution checkerboard technique. Particulars: isolate CA14, 48 h. In short, it runs like this:
as §2

Assay [21] relates to Candida albicans. Kind of assay: Antimicrobial activity against azole-resistant Candida albicans isolate CA135 cotreated with calcineurin signaling inhibitor Tacrolimus after 48 hrs by microdilution checkerboard technique. Particulars: isolate CA135, 48 h. In outline:
as §2

In assay [22] the test system is Candida albicans. Kind of assay: Antimicrobial activity against azole-resistant Candida albicans isolate CA137 cotreated with calcineurin signaling inhibitor Tacrolimus after 48 hrs by microdilution checkerboard technique. Particulars: isolate CA137, 48 h. In short, it runs like this:
as §2

The test system of assay [23] is Candida albicans. The assay is described as follows: Antimicrobial activity against azole-resistant Candida albicans isolate CA10 after 48 hrs by broth microdilution method. As to conditions: isolate CA10, 48 h. In outline:
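Broth microdilution per CLSI M27-A2 in RPMI 1640 (pH 7.0, 2% dextrose, 0.165 M MOPS), final inoculum 2.5 × 10^3 CFU/ml; 35°C without shaking for 48 h. Read visually (0–5 scale) and by OD 492 nm; MIC80 = lowest concentration giving 80% drop in absorbance versus drug-free control. Triplicate.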

Assay [24] relates to Candida albicans. Kind of assay: Antimicrobial activity against azole-susceptible Candida albicans isolate CA14 assessed as log reduction in colony count at 1 ug/ml co-treated with calcineurin signaling inhibitor tacrolimus after 48 hrs by XTT assay. In outline: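 Time-kill assay starting at 10^5 CFU/ml with azole 1 μg/ml plus FK506 0.016 μg/ml at 35°C, with a drug-free control and DMSO <1%. At 48 h, a 100 μl aliquot was mixed with XTT-menadione (XTT 0.5 g/liter in Ringer's lactate, menadione 10 μM final) and incubated in the dark up to 2 h at 35°C. A492 was converted to CFU by standard curve (Y = 4.2610x + 4.2087).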

Values after ≈ are worked out from the molar mass of the structure shown.

Turning to `C[C@@H](c1ncncc1F)[C@](O)(Cn1cncn1)c1ccc(F)cc1F` [VORICONAZOLE], the MIC in assay [1] was 8 µg/mL (≈ 22.9 µM); in [2], 0.016 µg/mL; in [3] it was 8 µg/mL (≈ 22.9 µM); in [4], 8 µg/mL (≈ 22.9 µM); in assay [5] it was 0.016 µg/mL (≈ 0.0458 µM); in [6], 0.016 µg/mL. In addition, the MIC in assay [7] came out at 0.031 µg/mL (≈ 0.0887 µM); in assay [8], 0.008 µg/mL; in assay [9] it was 0.016 µg/mL; in assay [10], 0.008 µg/mL; in assay [11], 0.008 µg/mL; in assay [14], 0.008 µg/mL. Besides, the MIC in [15] worked out at 8 µg/mL (≈ 22.9 µM); in assay [16] it was 0.008 µg/mL (≈ 0.0229 µM); in [17], 0.016 µg/mL (≈ 0.0458 µM); in [19] it was 0.008 µg/mL (≈ 0.0229 µM); in assay [20], 0.008 µg/mL; in assay [21] it was 0.016 µg/mL. The MIC is 0.008 µg/mL in assay [22] and 64 µg/mL (≈ 183 µM) in [23]. Moreover, the Activity in [12] is listed as 2.26; in assay [13] it was 2.15; in assay [18] it was 1.49.

For the molecule `CCC(C)n1ncn(-c2ccc(N3CCN(c4ccc(OCC5COC(Cn6cncn6)(c6ccc(Cl)cc6Cl)O5)cc4)CC3)cc2)c1=O` (configuration not stated) [ITRACONAZOLE], the MIC is 32 µg/mL (≈ 45.3 µM) in assay [1]; 0.031 µg/mL in assay [2]; 16 µg/mL (≈ 22.7 µM) in assay [3]; 32 µg/mL (≈ 45.3 µM) in assay [4]; 0.063 µg/mL (≈ 0.0893 µM) in [5]; 0.008 µg/mL in [6]. Moreover, the MIC in assay [7] is 0.063 µg/mL (≈ 0.0893 µM); in assay [8], 0.063 µg/mL; in assay [9], 0.031 µg/mL; in assay [10] it was 0.016 µg/mL; in assay [11] it was 0.031 µg/mL; in assay [14], 0.031 µg/mL. In addition, the MIC in assay [15] was found to be 16 µg/mL (≈ 22.7 µM); in [16], 0.016 µg/mL (≈ 0.0227 µM); in assay [17], 0.031 µg/mL (≈ 0.0439 µM); in [19], 0.063 µg/mL (≈ 0.0893 µM); in assay [20], 0.031 µg/mL; in [21] it was 0.016 µg/mL. In addition, the figures for the MIC in assay [22] and in assay [23] were 0.063 µg/mL and 128 µg/mL (≈ 181 µM), respectively. Also, the Activity in assay [24] is reported as 1.4; in [12], 2.46; in [13] it was 2.12; in [18], 2.13.

The term MIC denotes the smallest concentration in the dilution series that meets the test's criterion for growth inhibition.

(Values after ChEMBL document CHEMBL1151472, “In vitro interactions between tacrolimus and azoles against Candida albicans determined by different methods” (2008).)
